# Measured values taken from ChEMBL document CHEMBL4257478, “Design, synthesis and evaluation of (R)-3-(7-(methyl(7H-pyrrolo[2,3-d]pyrimidin-4-yl)amino)-5-azaspiro[2.4]heptan-5-yl)-3-oxopropanenitrile as a JAK1-selective inhibitor” (Medchemcomm, 2018).
# How the values were obtained:
# Format in all cases: ADME, organism-based
# Conditions in all cases: in vivo
# [1] = Oral bioavailability in Sprague-Dawley rat at 10 mg/kg after 0.25 to 24 hrs by LC-MS/MS method
# Summary of the method: (§1)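 Male Sprague Dawley rats, 7–8 weeks old, n=4, fasted 16 h. Free base given at 10 mg/kg po as a corn oil suspension (5 mL/kg); a 5 mg/kg iv arm used 10% ethanol/90% PEG400. Plasma sampled 0.25–24 h, acetonitrile-precipitated with internal standard, and measured by LC-MS/MS. Parameters derived by non-compartmental analysis.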
# Rattus norvegicus [2] = assay: AUC (0 to t) in Sprague-Dawley rat at 5 mg/kg, iv after 0.08 to 24 hrs by LC-MS/MS method; parameters: time upper 24 hr, time lower 0.08 hr, dose 5 mg/kg, route intravenous
# Summary of the method: (§2)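 Male Sprague Dawley rats, 7-8 weeks old, n=4 per group. IV dose 5 mg/kg free base in 10% ethanol/90% PEG400; oral dose 10 mg/kg as corn oil suspension after 16 h fast. Blood taken 0.08-24 h (IV) or 0.25-24 h (PO). Plasma diluted in acetonitrile with internal standard, analysed by LC-MS/MS, parameters by non-compartmental analysis.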
# Rattus norvegicus [3] = assay: AUC (0 to t) in Sprague-Dawley rat at 10 mg/kg, po after 0.25 to 24 hrs by LC-MS/MS method; parameters: time lower 0.25 hr, dose 10 mg/kg, time upper 24 hr, route oral; summary of the method: as §2
# [4] = MRT in Sprague-Dawley rat at 10 mg/kg, po after 0.25 to 24 hrs by LC-MS/MS method; summary of the method: as §2
# Rattus norvegicus [5] = assay: AUC (0 to infinity) in Sprague-Dawley rat at 10 mg/kg, po after 0.25 to 24 hrs by LC-MS/MS method; parameters: dose 10 mg/kg, route oral, time infinity; summary of the method: as §2
# Rattus norvegicus [6] = assay: AUC (0 to infinity) in Sprague-Dawley rat at 5 mg/kg, iv after 0.08 to 24 hrs by LC-MS/MS method; parameters: dose 5 mg/kg, time infinity, route intravenous; summary of the method: as §2
# [7] = Half life in Sprague-Dawley rat at 5 mg/kg, iv after 0.08 to 24 hrs by LC-MS/MS method; summary of the method: as §2
# [8] = Cmax in Sprague-Dawley rat at 10 mg/kg, po after 0.25 to 24 hrs by LC-MS/MS method; parameters: dose 10 mg/kg, route oral; summary of the method: as §2
# [9] = Half life in Sprague-Dawley rat at 10 mg/kg, po after 0.25 to 24 hrs by LC-MS/MS method; summary of the method: as §2
# [10] = MRT in Sprague-Dawley rat at 5 mg/kg, iv after 0.08 to 24 hrs by LC-MS/MS method; summary of the method: as §2
# [11] = Tmax in Sprague-Dawley rat at 10 mg/kg, po after 0.25 to 24 hrs by LC-MS/MS method; summary of the method: as §1
bioavailability [1] [%],AUCt (Rattus norvegicus [2]) [ng·h/mL],AUCt (Rattus norvegicus [3]) [ng·h/mL],MRT [4] [h],AUC (Rattus norvegicus [5]) [ng·h/mL],AUC (Rattus norvegicus [6]) [ng·h/mL],half-life [7] [h],Cmax [8] [ng/mL],half-life [9] [h],MRT [10] [h],Tmax [11] [h],Structure (SMILES)
68,1400,1900,1.5,1900,1400,1,1000,1,0.9,0.4,CN(c1ncnc2[nH]ccc12)[C@H]1CN(C(=O)CC#N)CC12CC2.O=C(O)C(O)C(O)C(=O)O
65,1800,2400,1.6,2400,1900,0.6,1300,1.1,0.7,0.4,CN(c1ncnc2[nH]ccc12)[C@H]1CN(C(=O)CC#N)CC12CC2.Cl
58,2000,2400,2.3,2400,2000,4.3,1200,3.6,1.2,0.5,CN(c1ncnc2[nH]ccc12)[C@H]1CN(C(=O)CC#N)CC12CC2.O=C(O)CC(O)(CC(=O)O)C(=O)O
